Active and inactive are the calls of the source.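 The calls were made as follows, unless noted: active = viability at or under a set limit in both replicates, limit being median viability minus 3 SD (cut at about 48% in these data, passing the limit was not always enough); inconclusive = at or under the limit in just one replicate; inactive = at or above the limit in both replicates.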
Tests used:
[1] = Her2 expression decrease, cell viability multiplex – SKBR3 breast tumor cells, AlphaScreen, ATP viability, primary screen (AID 461;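 active = Her2 level under about 52% in both replicate screens, with viability over 70% of control, limit read from the data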;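 as to Her2 level: lower value means less Her2 protein in the cells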;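 as to viability: percent of carrier control wells set as 100% viability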); conditions: SKBR3 Her2 protein level, 18-24 h, measured here: SKBR3 viability, ATP luminescence, at 10 µM
[2] = biological target: Receptor tyrosine-protein kinase erbB-2 (Homo sapiens) (UniProt P04626); test: as above; conditions: 18-24 h, at 10 µM, stronger effect = lower value
[3] = reduced viability of SK-BR-3 breast cancer cells – cell-based, 24 h, human, pilot screen (AID 572;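 active = viability at or below 10% of carrier control in both of two separate runs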;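 also: compound exposure lasted between 18 and 24 h rather than exactly 24 h; 100% = carrier-treated control wells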); conditions: SK-BR-3 viability, CellTiter-Glo luminescence, at 10 µM, stronger effect = lower value
[4] = HUVEC growth inhibition – cell-based, human, primary screen (AID 575;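 active = viability at or below 30% in both replicate assays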;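 also: 100% = median of untreated cell wells with 0.1% DMSO on each plate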); conditions: HUVEC proliferation, CellTiter-Glo luminescence, 72 h; at 10 µM; stronger effect = lower value
In short: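 material = primary HUVEC, no more than 12 passages | input = 1250 cells per well | controls = vehicle and MePR control wells | measured by = CTG luminescence | times = 72 h compound incubation | format = collagen-coated 384-well format | read-out = % viability vs DMSO wells | doses = single 10 µM dose, 0.1% DMSO, from 5x medium stock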

[5] = H69AR cell proliferation blockers – human, duplicate replicates, primary screen (AID 580); conditions: H69AR lung tumor cells viability, ATP luminescence, 72 h; at 10 µM; stronger effect = lower value;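 also: 100% = mean luminescence of untreated wells and 0% = no signal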
[6] = MRP1 drug-resistance reversers in H69AR cells – cell-based, doxorubicin co-treatment, pilot screen (AID 601;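 active = viability loss from added drug above about 55%, and viability with drug at most 40%, in both replicates, limit read from the data, passing the limit was not always enough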); conditions: CellTiter-Glo, 72 h, at 10 µM; for differential viability (reversal): stronger effect = higher value
[7] = yeast transport mutant growth inhibition pilot in 384-well plates, post-Golgi transport modulator project (AID 636; in the data active = inhibition above about 31%); conditions: absorbance 615 nm, about 18 h, stronger effect = higher value
[8] = growth suppression of yeast trafficking mutant, preliminary HTS, modulators of trafficking downstream of Golgi apparatus project, 1536-format plate, OD 615 nm (AID 637; in the data active = inhibition above about 30%); conditions: yeast transport mutant growth, absorbance 615 nm, 18 h; stronger effect = higher value
[9] = H69AR cells + 2 uM doxorubicin, measured here: viability with 2 uM doxorubicin, stronger effect = lower value
[10] = H69AR cells, compound alone cytotoxicity

Receptor tyrosine-protein kinase erbB-2 (Homo sapiens), sequence (P04626 whole entry, looked up): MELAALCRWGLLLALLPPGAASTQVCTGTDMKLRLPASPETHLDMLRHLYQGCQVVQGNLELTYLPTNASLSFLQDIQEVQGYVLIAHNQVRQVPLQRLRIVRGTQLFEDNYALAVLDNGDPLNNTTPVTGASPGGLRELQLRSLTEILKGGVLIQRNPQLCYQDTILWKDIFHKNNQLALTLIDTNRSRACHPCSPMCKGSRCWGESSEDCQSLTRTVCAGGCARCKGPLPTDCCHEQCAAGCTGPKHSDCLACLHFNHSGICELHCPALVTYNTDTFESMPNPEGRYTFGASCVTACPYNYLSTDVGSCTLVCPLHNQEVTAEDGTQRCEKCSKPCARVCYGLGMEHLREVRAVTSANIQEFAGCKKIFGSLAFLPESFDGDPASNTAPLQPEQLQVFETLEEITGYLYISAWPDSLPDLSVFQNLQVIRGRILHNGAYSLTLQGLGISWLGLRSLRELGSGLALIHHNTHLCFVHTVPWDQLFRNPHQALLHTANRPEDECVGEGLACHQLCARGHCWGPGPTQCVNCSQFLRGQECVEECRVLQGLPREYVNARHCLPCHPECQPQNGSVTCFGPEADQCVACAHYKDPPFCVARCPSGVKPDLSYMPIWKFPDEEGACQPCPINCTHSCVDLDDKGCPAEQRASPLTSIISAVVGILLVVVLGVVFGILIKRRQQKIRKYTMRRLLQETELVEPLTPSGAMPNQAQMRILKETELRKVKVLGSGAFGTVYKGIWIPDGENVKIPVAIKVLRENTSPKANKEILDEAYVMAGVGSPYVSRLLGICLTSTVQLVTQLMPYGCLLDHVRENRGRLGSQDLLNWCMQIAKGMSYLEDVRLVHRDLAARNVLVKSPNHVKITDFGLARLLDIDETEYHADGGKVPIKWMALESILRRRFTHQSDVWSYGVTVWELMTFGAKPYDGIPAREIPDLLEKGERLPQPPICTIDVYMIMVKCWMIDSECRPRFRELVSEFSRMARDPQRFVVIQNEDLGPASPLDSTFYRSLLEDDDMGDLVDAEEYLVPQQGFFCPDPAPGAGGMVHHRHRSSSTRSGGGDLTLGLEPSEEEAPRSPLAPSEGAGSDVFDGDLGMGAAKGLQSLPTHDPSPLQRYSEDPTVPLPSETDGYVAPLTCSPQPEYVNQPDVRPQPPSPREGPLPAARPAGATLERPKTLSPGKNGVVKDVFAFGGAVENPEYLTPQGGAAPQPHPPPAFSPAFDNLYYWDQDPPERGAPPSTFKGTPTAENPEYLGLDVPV

| Compound | viability [1] [%] | Her2 level [2] | viability [3] | viability [4] | viability [5] | differential viability (reversal) ([6]; H69AR cells + 2 uM doxorubicin) | viability [6, 9] [%] | viability [6, 10] [%] | inhibition [7] | inhibition [8] |
| --- | --- | --- | --- | --- | --- | --- | --- | --- | --- | --- |
| O=S(=O)(c1ccc(OCC(O)CN2CCC(Cc3ccccc3)CC2)cc1)N1CCOCC1 (stereo not given) | 81.5 | 81.5% (inactive) | 81.5% (inactive) | 73.4% (inactive) | 84.8% (inactive) | -9.48% (inactive) | 94.2 | 84.8 | -6.45% (inactive) | -5.24% (inactive) |
| O=C(NCc1ccccn1)C(C(=O)c1ccc(F)cc1)n1ccccc1=O (stereo not given) | 86.5 | 95.5% (inactive) | 86.5% (inactive) | 97.9% (inactive) | 96.4% (inactive) | -3.97% (inactive) | 100 | 96.4 | -4.05% (inactive) | 4.1% (inactive) |
| CCOC(=O)CNc1ccc2c(c1)OCO2 | 88 | 90% (inactive) | 88% (inactive) | 76.6% (inactive) | 98.7% (inactive) | 13.2% (inactive) | 85.6 | 98.7 | -5% (inactive) | -2.3% (inactive) |
| Cc1cc(C)n2nc(SCc3cc(=O)n4ccccc4n3)nc2n1 | 100 | 72.5% (inactive) | 100% (inactive) | 107% (inactive) | 101% (inactive) | 5.5% (inactive) | 95.3 | 101 | -4.47% (inactive) | -1% (inactive) |
| CCOCCCNC(=O)CC1Oc2ccc(C)cc2NC1=O (stereo not given) | 109 | 100% (inactive) | 109% (inactive) | 86.8% (inactive) | 94.7% (inactive) | -3.06% (inactive) | 97.7 | 94.7 | -1.6% (inactive) | 5.08% (inactive) |
| COCC(=O)N(c1ccc(C(C)C)cc1)C1C=CS(=O)(=O)C1 (stereo not given) | 93.5 | 80% (inactive) | 93.5% (inactive) | 78.9% (inactive) | 89.6% (inactive) | 0.84% (inactive) | 88.8 | 89.6 | -3.08% (inactive) | 0.83% (inactive) |
| Cc1cc(NC(=O)Cc2cn3ccsc3n2)n(-c2ccccc2)n1 | 91 | 103% (inactive) | 91% (inactive) | 91.8% (inactive) | 94.9% (inactive) | 5.08% (inactive) | 89.9 | 94.9 | -0.64% (inactive) | 0.33% (inactive) |
| N#Cc1c(N)nc2c(c1-c1ccncc1)CCCCC2 | 102 | 86.5% (inactive) | 102% (inactive) | 78.2% (inactive) | 90.7% (inactive) | -3.37% (inactive) | 94 | 90.7 | -4.4% (inactive) | 4.43% (inactive) |
| CN(Cc1nc(-c2ccncc2)no1)S(=O)(=O)c1ccccc1 | 99.5 | 79% (inactive) | 99.5% (inactive) | 96.3% (inactive) | 95.7% (inactive) | 7.03% (inactive) | 88.7 | 95.7 | -7.57% (inactive) | 0.79% (inactive) |
| CC(C)(C)OC(=O)N1CCC(C(=O)N2CCCCCC2)CC1 | 94 | 87.5% (inactive) | 94% (inactive) | 102% (inactive) | 107% (inactive) | 21.3% (inactive) | 86.2 | 107 | -1.71% (inactive) | -6.36% (inactive) |
| O=C1N=C(N2CCOCC2)CS1 | 108 | 110% (inactive) | 108% (inactive) | 103% (inactive) | 104% (inactive) | 5.3% (inactive) | 98.3 | 104 | -4.27% (inactive) | -1.45% (inactive) |
| CCCCN(C)C(=O)CS(=O)(=O)Cc1nc(-c2cccc(OC)c2)oc1C | 94 | 114% (inactive) | 94% (inactive) | 94.8% (inactive) | 99.9% (inactive) | 15.6% (inactive) | 84.2 | 99.9 | -4.4% (inactive) | 3.11% (inactive) |
| COc1ccc(OC)c(C2/C(=C(\O)c3ccc4c(c3)OCCO4)C(=O)C(=O)N2CCCN(C)C)c1 (stereo not given) | 102 | 76.5% (inactive) | 102% (inactive) | 111% (inactive) | 101% (inactive) | 9.38% (inactive) | 91.3 | 101 | -4.05% (inactive) | -3.81% (inactive) |
| CCOC(=O)c1oc2ccccc2c1CSc1nnnn1-c1ccc(OC)cc1 | 82.5 | 69% (inactive) | 82.5% (inactive) | 77.4% (inactive) | 75% (inactive) | 1.07% (inactive) | 73.9 | 75 | -4.8% (inactive) | 0.16% (inactive) |
| CCCC1(C(=O)OCC)NC(c2ccc(N(C)C)cc2)C2C(=O)N(c3ccccc3)C(=O)C21 (stereo not given) | 109 | 99% (inactive) | 109% (inactive) | 99.2% (inactive) | 97.2% (inactive) | 3.73% (inactive) | 93.5 | 97.2 | -7.11% (inactive) | -6.03% (inactive) |
| COc1ccc(NS(=O)(=O)c2c(C)[nH]c(=O)[nH]c2=O)c(OC)c1 | 88.5 | 91% (inactive) | 88.5% (inactive) | 97.9% (inactive) | 90.8% (inactive) | 1.25% (inactive) | 89.5 | 90.8 | -0.39% (inactive) | -4% (inactive) |

| Compound | viability [1] [%] | Her2 level [2] | viability [3] | viability [4] | viability [5] | differential viability (reversal) ([6]; H69AR cells + 2 uM doxorubicin) | viability [6, 9] [%] | viability [6, 10] [%] | inhibition [7] | inhibition [8] |
| --- | --- | --- | --- | --- | --- | --- | --- | --- | --- | --- |
| CCOC(=O)N1CCN(C(=O)c2ccc3nc4cc(Cl)ccc4c(=O)n3c2)CC1 | 91 | 95% (inactive) | 91% (inactive) | 96% (inactive) | 91.1% (inactive) | 2.21% (inactive) | 88.8 | 91.1 | -3.07% (inactive) | 2.1% (inactive) |
| CCC(=O)Nc1ccc2nc(SCC(=O)N3CCCC3)sc2c1 | 97.5 | 100% (inactive) | 97.5% (inactive) | 114% (inactive) | 94.1% (inactive) | 5.62% (inactive) | 88.5 | 94.1 | 2.67% (inactive) | 38.4% (active) |
| Cc1[nH]c(=O)[nH]c(=O)c1S(=O)(=O)N1c2ccc(F)cc2CCC1C (stereo not given) | 97.5 | 90% (inactive) | 97.5% (inactive) | 100% (inactive) | 95.7% (inactive) | -3.9% (inactive) | 99.6 | 95.7 | -6.97% (inactive) | 3.17% (inactive) |
| Cc1nnc(N2C(=O)c3oc4ccccc4c(=O)c3C2c2ccco2)s1 (stereo not given) | 93 | 99.5% (inactive) | 93% (inactive) | 115% (inactive) | 95.2% (inactive) | 9.59% (inactive) | 85.6 | 95.2 | -1.54% (inactive) | 0.83% (inactive) |
| COc1cc(OC)cc(-c2nc3cc(C)ccc3o2)c1 | 95.5 | 70.5% (inactive) | 95.5% (inactive) | 62.8% (inactive) | 73% (inactive) | -2.79% (inactive) | 75.8 | 73 | -3.16% (inactive) | -4.52% (inactive) |
| CCOC(=O)C1=C(CC)Nc2ccccc2N=C1NC(=O)Cn1cnc2ccccc2c1=O | 96 | 80.5% (inactive) | 96% (inactive) | 97.1% (inactive) | 103% (inactive) | 20.2% (inactive) | 82.3 | 103 | -5.07% (inactive) | 2.9% (inactive) |
| COc1ccc(C)cc1-n1nnnc1SCC(=O)Nc1cc(C)on1 | 95 | 85% (inactive) | 95% (inactive) | 78.6% (inactive) | 90.6% (inactive) | 4.68% (inactive) | 85.9 | 90.6 | -2.6% (inactive) | -0.63% (inactive) |
| COc1ccc(N2CCN(Cc3nc4ccccc4c(=O)[nH]3)CC2)cc1 | 104 | 98% (inactive) | 104% (inactive) | 92.1% (inactive) | 94.3% (inactive) | -2.54% (inactive) | 96.8 | 94.3 | -3.33% (inactive) | -5.57% (inactive) |
| Cc1ccc(-c2cc(C(=O)NCc3ccc4c(c3)OCO4)no2)cc1 | 96 | 77% (inactive) | 96% (inactive) | 84.9% (inactive) | 90.8% (inactive) | 5.94% (inactive) | 84.9 | 90.8 | -7.43% (inactive) | -0.33% (inactive) |
| Cc1ccc(C)c(-c2nc3cc(N)ccc3o2)c1 | 78.5 | 106% (inactive) | 78.5% (inactive) | 46.6% (inactive) | 102% (inactive) | 8.46% (inactive) | 93.8 | 102 | -1.18% (inactive) | -6.03% (inactive) |
| CCCS(=O)(=O)N1CCC(C(=O)N2CCCC2)CC1 | 112 | 93% (inactive) | 112% (inactive) | 115% (inactive) | 95% (inactive) | 3.92% (inactive) | 91.1 | 95 | -3.55% (inactive) | -0.82% (inactive) |
| CCOC(=O)c1ccccc1NC(=O)COC(=O)C1=COCCO1 | 98.5 | 92% (inactive) | 98.5% (inactive) | 96.7% (inactive) | 88.7% (inactive) | -13.3% (inactive) | 102 | 88.7 | -5.81% (inactive) | 3% (inactive) |
| CC(=O)OCC1OC(c2ccccc2)C(OC(C)=O)C(OC(C)=O)C1OC(C)=O (stereo not given) | 90 | 94.5% (inactive) | 90% (inactive) | 108% (inactive) | 98.8% (inactive) | -1.94% (inactive) | 101 | 98.8 | -3.21% (inactive) | -3.83% (inactive) |
| NC(=O)c1ccccc1NC(=O)CN1CCOCC1 | 106 | 87% (inactive) | 106% (inactive) | 104% (inactive) | 88.1% (inactive) | 6.19% (inactive) | 81.9 | 88.1 | -1.87% (inactive) | 0.32% (inactive) |
| CN(C)c1ccc(-c2nn3c(-c4ccc(Cl)cc4Cl)nnc3s2)cc1 | 100 | 71% (inactive) | 100% (inactive) | 46.7% (inactive) | 15.1% (active) | -42.6% (inactive) | 57.7 | 15.1 | -6.08% (inactive) | 5.08% (inactive) |

Reference: PubChem BioAssay
